The source made the active and inactive calls. The rule behind the calls is not given here. Where a SMILES comes first, the peptide text is derived from it.
Tests used:
BJ = experiment: Cytotoxicity against human BJ cells assessed as decrease in cell viability at 128 ug/ml after 24 hrs by Alamar blue assay; assay type: cell-based
Summary of the method: (§1)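 Cells treated in 96-well culture plates in triplicate at 128 μg/mL. Viability measured 24 h after treatment with the redox dye Alamar Blue. Fluorescence read at 560/12 nm excitation and 590 nm emission, at time zero and 4 h after dye addition.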

Keratinocyte = experiment: Cytotoxicity against human epidermal keratinocytes assessed as decrease in cell viability at 128 ug/ml after 24 hrs by Alamar blue assay; summary of the method: as §1
Homo sapiens = species on record: Homo sapiens; experiment: Cytotoxicity against human HTB-26 cells assessed as decrease in cell viability at 128 ug/ml after 24 hrs by Alamar blue assay; assay type: functional, cell-based; summary of the method: as §1
MCF7 = experiment: Cytotoxicity against human MCF7 cells assessed as decrease in cell viability at 128 ug/ml after 24 hrs by Alamar blue assay; assay type: functional, cell-based; summary of the method: as §1
Staphylococcus aureus = experiment: Antimicrobial activity against methicillin-resistant Staphylococcus aureus ATCC 33591 at 128 ug/ml after 22 hrs by micro broth dilution assay; assay type: functional, organism-based
Summary of the method: (§2)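 CLSI 96-well microbroth dilution, triplicate; tested at 128 μg/mL; strains MRSA ATCC 33591 and VRE E. faecium EF379; optical density read at time zero and after 22 h incubation to give growth inhibition.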

Enterococcus faecium = experiment: Antimicrobial activity against vancomycin-resistant Enterococcus faecium EF379 at 128 ug/ml after 22 hrs by micro broth dilution assay; assay type: functional, organism-based; summary of the method: as §2
Staphylococcus warneri = experiment: Antimicrobial activity against Staphylococcus warneri ATCC 17917 at 128 ug/ml after 22 hrs by micro broth dilution assay; assay type: functional, organism-based
Summary of the method: (§3)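 CLSI-standard 96-well broth microdilution, run in triplicate. Test concentration 128 μg/mL. Optical density read at time zero and at the final time point; growth inhibition calculated from the change after 22 h incubation.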

Pseudomonas aeruginosa = experiment: Antimicrobial activity against Pseudomonas aeruginosa ATCC 14210 at 128 ug/ml after 22 hrs by micro broth dilution assay; assay type: functional, organism-based; summary of the method: as §3
Candida albicans = experiment: Antimicrobial activity against Candida albicans ATCC 14035 at 128 ug/ml after 22 hrs by micro broth dilution assay; assay type: functional, organism-based; summary of the method: as §3

SMILES: CC(C)C[C@@H]1NC(=O)[C@@H](C(C)C)NC(=O)[C@@H](C(C)C)NC(=O)[C@@H](C(C)C)NC(=O)[C@H](Cc2ccccc2)NC(=O)[C@@H](Cc2ccccc2)NC(=O)[C@@H](C(C)C)NC1=O (HELM PEPTIDE1{F.[dV].[dV].[dV].L.[dV].[dF]}$PEPTIDE1,PEPTIDE1,1:R1-7:R2$$$V2.0)
- Activity (BJ): Non-Toxic
- Activity (Keratinocyte): Non-Toxic
- Activity (Homo sapiens): inactive
- Activity (MCF7): inactive
- Activity (Staphylococcus aureus): inactive
- Activity (Enterococcus faecium): inactive
- Activity (Staphylococcus warneri): inactive
- Activity (Pseudomonas aeruginosa): inactive
- Activity (Candida albicans): inactive

SMILES: CC[C@@H](C)[C@H]1NC(=O)[C@@H](C)NC(=O)[C@H](Cc2ccccc2)NC(=O)[C@@H](CC(C)C)NC(=O)[C@@H](C(C)C)NC(=O)[C@H](Cc2ccccc2)NC(=O)[C@@H]([C@H](C)CC)NC1=O (HELM PEPTIDE1{F.[dA].[dI].[dI].F.[dV].[dL]}$PEPTIDE1,PEPTIDE1,1:R1-7:R2$$$V2.0)
- Activity (BJ): Non-Toxic
- Activity (Keratinocyte): Non-Toxic
- Activity (Homo sapiens): inactive
- Activity (MCF7): inactive
- Activity (Staphylococcus aureus): inactive
- Activity (Enterococcus faecium): inactive
- Activity (Staphylococcus warneri): inactive
- Activity (Pseudomonas aeruginosa): inactive
- Activity (Candida albicans): inactive

SMILES: CC[C@@H](C)[C@H]1NC(=O)[C@H](Cc2ccccc2)NC(=O)[C@@H]([C@H](C)CC)NC(=O)[C@@H](C(C)C)NC(=O)[C@@H]([C@H](C)CC)NC(=O)[C@H]([C@@H](C)CC)NC(=O)[C@@H](C)NC1=O
- Activity (BJ): Non-Toxic
- Activity (Keratinocyte): Non-Toxic
- Activity (Homo sapiens): inactive
- Activity (MCF7): inactive
- Activity (Staphylococcus aureus): inactive
- Activity (Enterococcus faecium): inactive
- Activity (Staphylococcus warneri): inactive
- Activity (Pseudomonas aeruginosa): inactive
- Activity (Candida albicans): inactive

SMILES: CC(C)[C@H]1NC(=O)[C@H](Cc2ccccc2)NC(=O)[C@@H](C(C)C)NC(=O)[C@@H](C(C)C)NC(=O)[C@@H](C(C)C)NC(=O)[C@H](Cc2ccccc2)NC(=O)[C@@H](Cc2ccccc2)NC1=O (HELM PEPTIDE1{F.[dV].[dF].F.[dV].[dV].[dV]}$PEPTIDE1,PEPTIDE1,1:R1-7:R2$$$V2.0)
- Activity (BJ): Non-Toxic
- Activity (Keratinocyte): Non-Toxic
- Activity (Homo sapiens): inactive
- Activity (MCF7): inactive
- Activity (Staphylococcus aureus): inactive
- Activity (Enterococcus faecium): inactive
- Activity (Staphylococcus warneri): inactive
- Activity (Pseudomonas aeruginosa): inactive
- Activity (Candida albicans): inactive
